{"source": "ChEMBL document CHEMBL1125651", "about": "“Nucleosides and nucleotides. 95. Improved synthesis of 1-(2-azido-2-deoxy-beta-D-arabinofuranosyl)cytosine (cytarazid) and -thymine. Inhibitory spectrum of cytarazid on the growth of various human tumor cells in vitro” (J Med Chem, 1991)", "key": {"MFH-ST [1]": {"test_system": "MFH-ST", "test": "In vitro inhibitory effect measured against human malignant fibrous histiocytoma MFH-ST tumor cells", "assay_type": "functional, cell-based", "summary_of_the_method": "(§1)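 Cells seeded at 1 × 10^4 cells/mL in RPMI 1640 with 10% heat-inactivated FBS and 50 μg/mL kanamycin. Cultured 72 h at 37 °C in a CO2 incubator with a range of compound concentrations. Viability read by MTT colorimetric assay at OD 570 nm against untreated control wells. IC50 is the μg/mL concentration giving 50% growth inhibition; representative of three separate experiments.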"}, "OST [2]": {"test_system": "OST", "test": "In vitro inhibitory effect measured against human osteosarcoma OST tumor cells", "assay_type": "functional, cell-based", "summary_of_the_method": "as §1"}, "PC-9": {"test_system": "PC-9", "test": "In vitro inhibitory effect measured against human lung adenocarcinoma PC-9 tumor cells", "assay_type": "functional, cell-based", "summary_of_the_method": "as §1"}, "PC-8": {"test_system": "PC-8", "test": "In vitro inhibitory effect measured against human lung adenocarcinoma PC-8 tumor cells", "assay_type": "functional, cell-based", "summary_of_the_method": "as §1"}, "PC-6": {"test_system": "PC-6", "test": "In vitro inhibitory effect measured against human lung small-cell carcinoma PC-6 tumor cells", "assay_type": "functional, cell-based", "summary_of_the_method": "as §1"}, "NCC": {"test_system": "NCC", "test": "In vitro inhibitory effect measured against human renal cell carcinoma NCC-nu tumor cells", "assay_type": "functional, cell-based", "summary_of_the_method": "as §1"}, "SAOS-2": {"test_system": "SAOS-2", "test": "In vitro inhibitory effect measured against human osteosarcoma SAOS-2 tumor cells", "assay_type": "functional, cell-based", "summary_of_the_method": "as §1"}, "HT-1080": {"test_system": "HT-1080", "test": "In vitro inhibitory effect measured against human fibrosarcoma HT1080 tumor cells", "assay_type": "functional, cell-based", "summary_of_the_method": "as §1"}, "NUGC-4 [3]": {"test_system": "NUGC-4", "test": "In vitro inhibitory effect measured against human stomach adenocarcinoma NUGC-4 tumor cells", "assay_type": "functional, cell-based", "summary_of_the_method": "as §1"}, "HOS [4]": {"test_system": "HOS", "test": "In vitro inhibitory effect measured against human osteosarcoma HOS tumor cells", "assay_type": "functional, cell-based", "summary_of_the_method": "as §1"}, "T-24": {"test_system": "T-24", "test": "In vitro inhibitory effect measured against human bladder transitional cell carcinoma T-24 tumor cells", "assay_type": "functional, cell-based", "summary_of_the_method": "as §1"}, "PC-3 [5]": {"test_system": "PC-3", "test": "In vitro inhibitory effect measured against human lung adenocarcinoma PC-3 tumor cells", "assay_type": "functional, cell-based", "summary_of_the_method": "as §1"}, "ST-KM-1 [6]": {"test_system": "ST-KM-1", "test": "In vitro inhibitory effect measured against human stomach adenocarcinoma ST-KM tumor cells", "assay_type": "functional, cell-based", "summary_of_the_method": "as §1"}, "KHOS-321H": {"test_system": "KHOS-321H", "test": "In vitro inhibitory effect measured against human osteosarcoma KHOS-321H tumor cells", "assay_type": "functional, cell-based", "summary_of_the_method": "as §1"}, "MKN-28": {"test_system": "MKN-28", "test": "In vitro inhibitory effect measured against human stomach adenocarcinoma MKN-28 tumor cells", "assay_type": "functional, cell-based", "summary_of_the_method": "as §1"}, "SK-ES1": {"test_system": "SK-ES1", "test": "In vitro inhibitory effect measured against human osteosarcoma SK-ES-1 tumor cells", "assay_type": "functional, cell-based", "summary_of_the_method": "as §1"}, "U2OS [7]": {"test_system": "U2OS", "test": "In vitro inhibitory effect measured against human osteosarcoma U20-S tumor cells", "assay_type": "functional, cell-based", "summary_of_the_method": "as §1"}, "QG-56 [8]": {"test_system": "QG-56", "test": "In vitro inhibitory effect measured against human lung suamous-cell carcinoma QG-56 tumor cells", "assay_type": "functional, cell-based", "summary_of_the_method": "as §1"}, "HOS-TE85": {"test_system": "HOS-TE85", "test": "In vitro inhibitory effect measured against human osteosarcoma MNNG-HOS tumor cells", "assay_type": "functional, cell-based", "summary_of_the_method": "as §1"}, "MG-63 [9]": {"test_system": "MG-63", "test": "In vitro inhibitory effect measured against human osteosarcoma MG-63 tumor cells", "assay_type": "functional, cell-based", "summary_of_the_method": "as §1"}, "PC-13 [10]": {"test_system": "PC-13", "test": "In vitro inhibitory effect measured against human lung large-cell carcinoma PC-13 tumor cells", "assay_type": "functional, cell-based", "summary_of_the_method": "as §1"}, "NUGC-4 [11]": {"test_system": "NUGC-4", "test": "In vitro inhibitory effect measured against human stomach adenocarcinoma NUGC-4 tumor cells at 100 ug/mL", "assay_type": "functional", "summary_of_the_method": "(§2)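 MTT viability assay after 72 h exposure at 37 °C in a CO2 incubator. Cells at 1 × 10^4 cells/mL in RPMI 1640 with 10% heat-inactivated FBS and 50 μg/mL kanamycin. Percent inhibition = [1 − OD570 of sample/OD570 of untreated control] × 100. Representative of three separate experiments.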"}, "HOS [12]": {"test_system": "HOS", "test": "In vitro inhibitory effect measured against human osteosarcoma HOS tumor cells at 100 ug/mL", "assay_type": "functional", "summary_of_the_method": "as §2"}, "MFH-ST [13]": {"test_system": "MFH-ST", "test": "In vitro inhibitory effect measured against human malignant fibrous histiocytoma MFH-ST tumor cells at 100 ug/mL", "assay_type": "functional", "summary_of_the_method": "as §2"}, "U2OS [14]": {"test_system": "U2OS", "test": "In vitro inhibitory effect measured against human osteosarcoma U20-S tumor cells at 100 ug/mL", "assay_type": "functional", "summary_of_the_method": "as §2"}, "QG-56 [15]": {"test_system": "QG-56", "test": "In vitro inhibitory effect measured against human lung suamous-cell carcinoma QG-56 tumor cells at 100 ug/mL", "assay_type": "functional", "summary_of_the_method": "as §2"}, "PC-3 [16]": {"test_system": "PC-3", "test": "In vitro inhibitory effect measured against human lung adenocarcinoma PC-3 tumor cells at 100 ug/mL", "assay_type": "functional", "summary_of_the_method": "as §2"}, "ST-KM-1 [17]": {"test_system": "ST-KM-1", "test": "In vitro inhibitory effect measured against human stomach adenocarcinoma ST-KM tumor cells at 100 ug/mL", "assay_type": "functional", "summary_of_the_method": "as §2"}, "PC-13 [18]": {"test_system": "PC-13", "test": "In vitro inhibitory effect measured against human lung large-cell carcinoma PC-13 tumor cells at 100 ug/mL", "assay_type": "functional", "summary_of_the_method": "as §2"}, "MG-63 [19]": {"test_system": "MG-63", "test": "In vitro inhibitory effect measured against human osteosarcoma MG-63 tumor cells at 100 ug/mL", "assay_type": "functional", "summary_of_the_method": "as §2"}, "OST [20]": {"test_system": "OST", "test": "In vitro inhibitory effect measured against human osteosarcoma OST tumor cells at 100 ug/mL", "assay_type": "functional", "summary_of_the_method": "as §2"}}, "data": [{"smiles": "[N-]=[N+]=N[C@H]1[C@H](O)[C@@H](CO)O[C@H]1n1ccc(N)nc1=O", "note": "[CYTARAZID]", "values": [{"measurement": "IC50", "setting": "MFH-ST [1]", "value": 14, "unit": "µg/mL"}, {"measurement": "IC50", "setting": "OST [2]", "value": 6.4, "unit": "µg/mL"}, {"measurement": "IC50", "setting": "PC-9", "value": 1, "unit": "µg/mL"}, {"measurement": "IC50", "setting": "PC-8", "value": 1.2, "unit": "µg/mL"}, {"measurement": "IC50", "setting": "PC-6", "value": 18, "unit": "µg/mL"}, {"measurement": "IC50", "setting": "NCC", "value": 1.8, "unit": "µg/mL"}, {"measurement": "IC50", "setting": "SAOS-2", "value": 2.8, "unit": "µg/mL"}, {"measurement": "IC50", "setting": "HT-1080", "value": 1.6, "unit": "µg/mL"}, {"measurement": "IC50", "setting": "NUGC-4 [3]", "value": 1.4, "unit": "µg/mL"}, {"measurement": "IC50", "setting": "HOS [4]", "value": 9.4, "unit": "µg/mL"}, {"measurement": "IC50", "setting": "T-24", "value": 0.56, "unit": "µg/mL"}, {"measurement": "IC50", "setting": "PC-3 [5]", "value": 18, "unit": "µg/mL"}, {"measurement": "IC50", "setting": "ST-KM-1 [6]", "value": 1.1, "unit": "µg/mL"}, {"measurement": "IC50", "setting": "KHOS-321H", "value": 0.62, "unit": "µg/mL"}, {"measurement": "IC50", "setting": "MKN-28", "value": 2.2, "unit": "µg/mL"}, {"measurement": "IC50", "setting": "SK-ES1", "value": 1.1, "unit": "µg/mL"}, {"measurement": "IC50", "setting": "U2OS [7]", "value": 14, "unit": "µg/mL"}, {"measurement": "IC50", "setting": "QG-56 [8]", "value": 5.4, "unit": "µg/mL"}, {"measurement": "IC50", "setting": "HOS-TE85", "value": 1.5, "unit": "µg/mL"}, {"measurement": "IC50", "setting": "MG-63 [9]", "value": 30, "unit": "µg/mL"}, {"measurement": "IC50", "setting": "PC-13 [10]", "value": 18, "unit": "µg/mL"}]}, {"smiles": "Nc1ccn([C@@H]2O[C@H](CO)[C@@H](O)[C@@H]2O)c(=O)n1", "note": "[CYTARABINE]", "values": [{"measurement": "inhibition at 100 µg/mL", "setting": "NUGC-4 [11]", "value": 49.9, "unit": "%"}, {"measurement": "inhibition at 100 µg/mL", "setting": "HOS [12]", "value": 45.4, "unit": "%"}, {"measurement": "inhibition at 100 µg/mL", "setting": "MFH-ST [13]", "value": 47.9, "unit": "%"}, {"measurement": "inhibition at 100 µg/mL", "setting": "U2OS [14]", "value": 43.9, "unit": "%"}, {"measurement": "inhibition at 100 µg/mL", "setting": "QG-56 [15]", "value": 24.4, "unit": "%"}, {"measurement": "IC50", "setting": "PC-9", "value": 1.6, "unit": "µg/mL"}, {"measurement": "IC50", "setting": "PC-8", "value": 0.28, "unit": "µg/mL"}, {"measurement": "IC50", "setting": "NCC", "value": 0.13, "unit": "µg/mL"}, {"measurement": "IC50", "setting": "SAOS-2", "value": 2.7, "unit": "µg/mL"}, {"measurement": "IC50", "setting": "HT-1080", "value": 0.13, "unit": "µg/mL"}, {"measurement": "inhibition at 100 µg/mL", "setting": "PC-3 [16]", "value": 46.2, "unit": "%"}, {"measurement": "inhibition at 100 µg/mL", "setting": "ST-KM-1 [17]", "value": 48.6, "unit": "%"}, {"measurement": "inhibition at 100 µg/mL", "setting": "PC-13 [18]", "value": 40, "unit": "%"}, {"measurement": "inhibition at 100 µg/mL", "setting": "MG-63 [19]", "value": 29.5, "unit": "%"}, {"measurement": "IC50", "setting": "KHOS-321H", "value": 0.27, "unit": "µg/mL"}, {"measurement": "IC50", "setting": "MKN-28", "value": 4.5, "unit": "µg/mL"}, {"measurement": "IC50", "setting": "SK-ES1", "value": 0.09, "unit": "µg/mL"}, {"measurement": "IC50", "setting": "HOS-TE85", "value": 2.6, "unit": "µg/mL"}, {"measurement": "inhibition at 100 µg/mL", "setting": "OST [20]", "value": 48, "unit": "%"}]}]}
